Assay outcomes: PubChem BioAssay, The Scripps Research Institute Molecular Screening Center
Most compounds without a hit are left out; they make up all but 1.5% or so of the library.
MsrA act: activators of bovine methionine sulfoxide reductase A. purified bovine MsrA, absorbance read-out. activation, % at 10.6 µM. 360,000 compounds, 0.3% hits; in the data active = activation above about 7.5%;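 also: 0% = vehicle and 100% = reference activator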
proCasp3 act: activators of human procaspase-3. P42574. recombinant procaspase-3 D3A, Ac-DEVD-pNA absorbance 405 nm. activation, % at 8.5 µM. 330,000 compounds, 0.11% hits;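 active = activation above the mean of all tested compounds plus 3 SD, cut at about 21% in these data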;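 also: 0% = DMSO alone and 100% = DMSO wells spiked with extra 5 µM PC-3 D3A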
Target sequence (P42574 whole entry D9A/D28A/D175A): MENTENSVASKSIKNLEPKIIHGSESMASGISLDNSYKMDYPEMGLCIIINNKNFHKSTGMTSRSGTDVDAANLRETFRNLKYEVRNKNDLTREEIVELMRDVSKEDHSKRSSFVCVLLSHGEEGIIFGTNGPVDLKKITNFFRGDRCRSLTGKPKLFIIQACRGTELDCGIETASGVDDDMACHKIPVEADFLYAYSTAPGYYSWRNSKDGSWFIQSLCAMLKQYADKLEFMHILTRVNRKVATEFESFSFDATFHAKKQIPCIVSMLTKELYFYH
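Assay system – Procaspase-3 D3A mutant, all three cleavage aspartates alanine · Controls – DMSO-only low control, 5 µM PC-3 D3A high control · Schedule – 1 h compound preincubation, 2 h substrate hydrolysis at 25 °C · Signal – 405 nm absorbance of p-nitroaniline, reads at 0 and 120 min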
MsrA inhibitor: bovine MsrA inhibition | purified bovine MsrA, absorbance read-out | inhibition, % at 15.5 µM | 360,000 compounds, 0.75% hits | AID 651718;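 also: 0% = vehicle wells with enzyme and 100% = reference inhibitor wells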
TbMetRS inhib: blocks T. brucei methionyl-tRNA synthetase activity; purified T. brucei MetRS, ATP depletion, Kinase-Glo luminescence; inhibition, % at 11.9 µM; 360,000 compounds, 0.4% hits; AID 624268;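 active = inhibition above a per-plate cutoff of the control wells' mean inhibition plus 3 SD, cut at about 5.5% in these data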;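 also: 0% = DMSO wells median and 100% = median of wells with control inhibitor compound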
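Test system: purified T. brucei MetRS enzyme. Also added: ATP, methionine and E. coli bulk tRNA substrates. Compound: 11.9 µM single point. Schedule: 15 min enzyme-compound preincubation, 2 h reaction, 10 min detection, 25 °C. Signal: luciferase luminescence of residual ATP, Kinase-Glo. Evaluation: percent inhibition versus plate control medians. Controls: DMSO wells, low control.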
procasp7 counter: counter-screen for procaspase-3 activators: activators of human procaspase-7; activation, % at 8.5 µM; 330,000 compounds, 0.093% hits; recombinant procaspase-7, Ac-DEVD-pNA absorbance 405 nm; D23A/D198A/D206A triple mutant, cannot self-cleave; scale: DMSO 0, 5 µM enzyme 100; P55210;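 active = percent activation above the screen-wide mean plus 3 SD, cut at about 25% in these data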
Target sequence (P55210 whole entry D23A/D198A/D206A): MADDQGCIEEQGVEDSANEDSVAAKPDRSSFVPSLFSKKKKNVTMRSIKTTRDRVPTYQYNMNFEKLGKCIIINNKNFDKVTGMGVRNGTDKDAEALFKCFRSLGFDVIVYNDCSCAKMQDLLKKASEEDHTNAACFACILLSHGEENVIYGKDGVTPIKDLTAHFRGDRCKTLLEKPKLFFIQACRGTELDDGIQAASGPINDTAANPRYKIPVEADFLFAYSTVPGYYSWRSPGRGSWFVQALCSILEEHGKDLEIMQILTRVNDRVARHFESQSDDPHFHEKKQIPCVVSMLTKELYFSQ
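buffer or medium = Zinc-free HEPES/NaCl buffer, pH 7.4 | material = Procaspase-7 triple mutant (PC-7 D3A) | input = 2 µM procaspase-7 mutant as dispensed | signal = Epi-absorbance of released pNA at 405 nm, two timepoints | timing = 1 h preincubation, 2 h reaction | replicates = singlicate compound testing | evaluation = % activation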
MsrA conf: bovine MsrA inhibition, confirmed | shares compounds with MsrA inhibitor | purified bovine MsrA, absorbance read-out | inhibition, % at 15.5 µM | 2,300 compounds, 41% hits | AID 651822;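 also: coupled to thioredoxin reductase with NADPH and selenocystamine and DMSO as substrate; 0% = vehicle only and 100% = full effect of reference inhibitor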
Starred values were filed as active, the others as inactive; . = no result shown. Rule as the data show it, unless noted: active = inhibition above about 4.5%; inactive = the rest.

SMILES	MsrA act	proCasp3 act	MsrA inhibitor	TbMetRS inhib	procasp7 counter	MsrA conf
C=CCN(CC=C)C(=S)NC(=O)/C=C/c1ccc(OC)cc1	-9	-6	4.8*	-1	7	2
CCOC(=O)N[C@@H](Cc1cccnc1)C(=O)N1CCC[C@H]1C(=O)NC1CCCC1	.	.	1	.	.	.
Cc1ccc(N(C)c2nc(N)nc(N)c2N=O)cc1	.	.	0	.	.	.
COC(=O)Cc1nnn2c1[C@H](C)[C@@H](OC)c1ccccc1-2	.	.	0	.	.	.
COc1ccc(/C=N/NC(=O)c2ccccc2O)cc1Cn1cc([N+](=O)[O-])cn1	-5	13	2	0	11	.
CC(=O)O[C@@H]1C=C[C@@H](C#Cc2ccc(C(C)(C)C)cc2)O[C@@H]1COC(=O)NCc1ccccc1	.	.	1	.	.	.
CCOc1ccccc1N(C(=O)c1snc(C(N)=O)c1N)C(C(=O)NCc1ccccc1)c1ccc(O)cc1 (centres undefined)	-3	.	0	0	.	.
CN(C)c1ccc(C=NCC2COc3ccccc3O2)cc1 (centres undefined)	-5	4	5.5*	-1	4	5.2*
Cn1cc(C(=O)N/N=C/c2cccs2)c2ccccc21	-5	4	5.2*	0	-1	5.2*
CCOC(=O)/C(C#N)=C/Nc1cc(F)ccc1C	-6	3	5.8*	0	1	1
CCc1nnc(NC(=O)/C=C/c2ccco2)s1	-8	-1	6.8*	0	9	6.2*
C=CCN=C1NC(c2ccccc2)C(C(=O)OC)=C(C)N1Cc1ccccc1C(F)(F)F (centres undefined)	.	.	0	.	.	.
CCOc1ccccc1-n1c(=S)sc2c(=O)n(-c3ccc(F)cc3)c(SCC(=O)O)nc21	-3	2	5.6*	0	-5	2
Cc1ccc2nc(-c3ccc(NC(=O)CN4C(=O)NC(C)(c5ccc(OC(F)F)cc5)C4=O)cc3)sc2c1 (centres undefined)	-6	3	4.7*	0	8	3
COCc1[nH]nc2c1C(c1ccc(F)cc1)N(Cc1ccccc1)C2=O (centres undefined)	.	.	-1	.	.	.
N/C(=N\N=C\c1ccc2c(c1)OCO2)c1nonc1N	-7	-4	7.3*	-1	-5	4
O=C(Nc1nnc(SCc2ccccc2)s1)c1cccs1	-3	12	-1	0	-1	.
Fc1ccc(-c2n[nH]c(=S)n2/N=C/c2c[nH]c3ccccc23)cc1	1	-5	5.3*	0	5	1
CCCc1cc(=O)[nH]c(N/N=C/C=C\c2ccccc2)n1	-5	-12	6.7*	0	-5	5.5*
CCC(=O)c1ccc(/C=C/c2nc3ccccc3n2C)o1	-6	-1	5.2*	-1	-2	2
Cc1cc(NC(=O)COC(=O)C2=NN(c3ccccc3)C(=O)CC2)c([N+](=O)[O-])cc1C	-7	-6	0	0	7	.
COc1ccc(/C=N/NC(=O)c2ccc3c(c2)OCO3)cc1	-3	-3	4	-1	-17	.
COc1ccccc1/C=C\C=N\NC(=O)c1ccco1	-2	0	2	-1	-8	.
CN(C)c1ccc(/C=N/NC(N)=S)cc1[N+](=O)[O-]	-5	3	10*	0	-9	7.1*
Cc1nc2ccccc2n1CCOc1ccccc1	-3	-4	1	0	-1	.
SMILES	MsrA act	proCasp3 act	MsrA inhibitor	TbMetRS inhib	procasp7 counter	MsrA conf
CCOc1cc(/C=N/NC(=O)C(=O)N/N=C/c2ccc(O)c(OCC)c2)ccc1O	-4	4	5.5*	0	-8	4
C[C@]1(C(=O)NCCCNc2ncc(C(F)(F)F)cc2Cl)C=C[C@@H](Cc2ccccc2)N1C(=O)c1ccccc1	4	-1	.	0	-10	.
Cc1cc(/C=C(\C#N)C(=O)O)c(C)n1CC(C)C	-3	4	7.2*	0	-9	3
COCC(=O)N1C[C@H]2CON(C)[C@H]2C[C@H]1c1cccc(-c2cc(Cl)cc(Cl)c2)c1	.	.	0	.	.	.
COC(=O)[C@]12C[C@H](CC(=O)N3CCN(C(=O)C4CC4)CC3)C(=O)N(CCC3=CCCCC3)C1=C[C@H](COCc1ccccc1)O[C@@H]2C	.	.	0	.	.	.
O=c1[nH]nc(N/N=C/c2ccccc2OC(F)F)c(=O)[nH]1	-4	0	5.0*	0	-1	3
CCCN1C(=O)/C(=C/c2ccc(OCc3ccc(C(=O)O)cc3)c(OC)c2)NC1=S	0	-2	0	0	5	.
COc1cc2c(cc1OC)C(=S)NC1(CCCC1)C2	-17	2	6.1*	-1	-1	2
Cc1ccc(/C=C/C(=O)OCC(=O)NC(C)c2ccccc2)o1 (centres undefined)	-3	-2	6.5*	0	-9	3
C[C@@H]1ON(C)[C@H]2C[C@H]3c4cc(Nc5ccccc5)ccc4CCN3C[C@@H]12	.	.	2	.	.	.
Cc1cc(C)nc(NS(=O)(=O)c2ccc(NS(=O)(=O)c3ccccc3)cc2)n1	-1	2	-1	-1	16	.
C/C(N)=C(/C#N)C(=O)CSc1nn(-c2ccc(Cl)cc2)c(=S)s1	-5	8	21*	0	-5	14*
CC[C@H](NC(=O)[C@H]1O[C@@H](n2cnc3c(=O)[nH]c(N)nc32)[C@H](O)[C@@H]1O)c1ccccc1	.	.	0	.	.	.
Cc1[nH]nc2c1C(c1ccsc1)C1=C(CC(C)(C)CC1=O)N2 (centres undefined)	-14	-1	4.7*	-1	-1	3
O=[N+]([O-])c1ccc2[nH]c(O)c(N=NC3CS(=O)(=O)CC3O)c2c1 (centres undefined)	-5	0	5.2*	0	5	5.0*
Cc1cc(Br)c2nc(-c3cccc(Br)c3)c(Cc3cccc(Cl)c3)n2c1	.	.	0	.	.	.
CCCN1CCCc2cc(CN)ccc21	-6	-11	16*	0	-19	-1
C/C(=N\Nc1ccc(C#N)cc1[N+](=O)[O-])c1ccc(O)cc1	-4	-6	16*	0	-4	17*
O=C(O)c1ccccc1C(=O)Nc1cccc([N+](=O)[O-])c1	-3	3	0	-1	11	.
COc1ccc(S(=O)(=O)N(C)C[C@H]2Oc3c(NC(=O)Nc4ccccc4)cccc3C(=O)N([C@H](C)CO)C[C@@H]2C)cc1	-1	.	-1	0	.	.
CCCn1cnc2c(Sc3c([N+](=O)[O-])ncn3C)nc(N)nc21	-1	.	5	0	.	.
O=C(Nc1nc(-c2nc3ccccc3s2)cs1)c1ccc(S(=O)(=O)N2CCOCC2)cc1	-8	1	5.0*	-1	-4	1
COc1ccc(C2=NS(=O)(=O)N(C)C(C(=O)N3CCCCC3C)=C2)cc1 (centres undefined)	-6	-1	5.9*	0	-9	3
